From ChEMBL document CHEMBL1125014, “Synthesis and structure-activity relationships of new 9-N-alkyl derivatives of 9(S)-erythromycylamine” (1990) come the findings set out here.

Holding throughout (type): functional
Test [1] deals with Streptococcus pyogenes. The test is described as follows: MIC value measured against streptococcus pyogenes C203.
Test [2] has as its system Staphylococcus epidermidis. The test is described as follows: microbe, parasite or virus in culture.
Test [3] relates to Staphylococcus aureus. Nature of the test: MIC value measured against staphylococcus aureus X1.
Test [4] relates to Haemophilus influenzae. The test is described as follows: MIC value was measured against haemophilus influenzae. In a few lines:
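Susceptibility determined by standard agar-dilution method against a panel of bacterial strains.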

In test [5] the test system is Streptococcus pneumoniae. The test is described as follows: MIC value measured against streptococcus pneumoniae Park1.
Test [6] has as its system Staphylococcus aureus. The test is described as follows: Effective dose against mice infected with Staphylococcus aureus after peroral administration (in vivo). Particulars: in Mus musculus, po.
In test [7] the test system is Streptococcus pyogenes. The test is described as follows: Effective dose against mice infected with streptococcus pyogenes after peroral administration (in vivo). Conditions: in Mus musculus, po.
The test system of test [8] is Haemophilus influenzae. The test is described as follows: MIC value was measured against haemophilus influenzae CL.
In test [9] the test system is Streptococcus pneumoniae. Nature of the test: Effective dose against mice infected with streptococcus pneumoniae after peroral administration (in vivo). Conditions: in Mus musculus, po.

Each structure is given as a SMILES string. In brackets after ≈: the same amount, converted by molar mass.

Turning to `CC[C@H]1OC(=O)[C@H](C)[C@@H](OC2CC(C)(OC)C(O)C(C)O2)[C@H](C)[C@@H](OC2OC(C)CC(N(C)C)C2O)[C@](C)(O)C[C@@H](C)[C@H](NCC2CCCCCCC2)[C@H](C)[C@@H](O)[C@]1(C)O` (some centres not stated), the MIC in the test with Streptococcus pyogenes [1] is 0.06 µg/mL (≈ 0.0698 µM); in test [2] it was 0.5 µg/mL (≈ 0.582 µM); with Staphylococcus aureus [3], 1 µg/mL (≈ 1.16 µM).

The term ED50 denotes the dose at which the effect has come halfway, by size or by number of responders. On to `CC[C@H]1OC(=O)[C@H](C)[C@@H](OC2CC(C)(OC)C(O)C(C)O2)[C@H](C)[C@@H](OC2OC(C)CC(N(C)C)C2O)[C@](C)(O)C[C@@H](C)[C@H](N(C)C2CCCCC2)[C@H](C)[C@@H](O)[C@]1(C)O` (some centres not stated), for which the MIC against Haemophilus influenzae [4] came to 32 µg/mL (≈ 38.5 µM); in the test on Streptococcus pneumoniae [5], 0.12 µg/mL (≈ 0.144 µM); in the test with Streptococcus pyogenes [1], 1 µg/mL (≈ 1.2 µM); in the test with Haemophilus influenzae [8], 32 µg/mL (≈ 38.5 µM); in test [2] it was 8 µg/mL (≈ 9.63 µM); in the test on Staphylococcus aureus [3] it was 16 µg/mL (≈ 19.3 µM). For the same compound, the ED50 with Staphylococcus aureus [6], in the test on Streptococcus pyogenes [7] and in the test on Streptococcus pneumoniae [9] was above 50 mg/kg in each case.

`C=CCCCCCCCCCN[C@@H]1[C@H](C)[C@@H](O)[C@](C)(O)[C@@H](CC)OC(=O)[C@H](C)[C@@H](OC2CC(C)(OC)C(O)C(C)O2)[C@H](C)[C@@H](OC2OC(C)CC(N(C)C)C2O)[C@](C)(O)C[C@H]1C` (some centres not stated): the MIC against Haemophilus influenzae [4] is 2 µg/mL (≈ 2.25 µM); against Streptococcus pyogenes [1], 1 µg/mL (≈ 1.13 µM); in the test with Haemophilus influenzae [8], 2 µg/mL (≈ 2.25 µM); in test [2], 1 µg/mL (≈ 1.13 µM); in the test on Staphylococcus aureus [3] it was 2 µg/mL (≈ 2.25 µM).

`CCCCCCCCCCN[C@@H]1[C@H](C)[C@@H](O)[C@](C)(O)[C@@H](CC)OC(=O)[C@H](C)[C@@H](OC2CC(C)(OC)C(O)C(C)O2)[C@H](C)[C@@H](OC2OC(C)CC(N(C)C)C2O)[C@](C)(O)C[C@H]1C` (some centres not stated): the MIC against Haemophilus influenzae [4] stood at 2 µg/mL (≈ 2.29 µM); with Streptococcus pneumoniae [5], 0.015 µg/mL (≈ 0.0171 µM); with Streptococcus pyogenes [1], 0.015 µg/mL (≈ 0.0171 µM); in the test with Haemophilus influenzae [8] it was 2 µg/mL (≈ 2.29 µM); in test [2] it was 1 µg/mL (≈ 1.14 µM); in the test with Staphylococcus aureus [3] it was 1 µg/mL (≈ 1.14 µM). Further, the ED50 in the test with Staphylococcus aureus [6], in the test on Streptococcus pyogenes [7] and with Streptococcus pneumoniae [9] was above 50 mg/kg in each case.

On to `CCCCCCCN[C@@H]1[C@H](C)[C@@H](O)[C@](C)(O)[C@@H](CC)OC(=O)[C@H](C)[C@@H](OC2CC(C)(OC)C(O)C(C)O2)[C@H](C)[C@@H](OC2OC(C)CC(N(C)C)C2O)[C@](C)(O)C[C@H]1C` (some centres not stated), for which the MIC stood at 1 µg/mL (≈ 1.2 µM) with Haemophilus influenzae [4]; 0.015 µg/mL (≈ 0.018 µM) with Streptococcus pneumoniae [5]; 0.015 µg/mL (≈ 0.018 µM) in the test on Streptococcus pyogenes [1]; 1 µg/mL (≈ 1.2 µM) against Haemophilus influenzae [8]; 0.25 µg/mL (≈ 0.3 µM) in [2]; 0.25 µg/mL (≈ 0.3 µM) against Staphylococcus aureus [3]. The values for the ED50 in the test on Staphylococcus aureus [6], in the test on Streptococcus pyogenes [7] and in the test on Streptococcus pneumoniae [9] were above 50 mg/kg, 31 mg/kg and 33 mg/kg, respectively.

Turning to `CC[C@H]1OC(=O)[C@H](C)[C@@H](OC2CC(C)(OC)C(O)C(C)O2)[C@H](C)[C@@H](OC2OC(C)CC(N(C)C)C2O)[C@](C)(O)C[C@@H](C)[C@H](NCCCC#N)[C@H](C)[C@@H](O)[C@]1(C)O` (some centres not stated), the MIC in the test with Haemophilus influenzae [4] came out at 2 µg/mL (≈ 2.49 µM); against Streptococcus pyogenes [1], 1 µg/mL (≈ 1.25 µM); against Haemophilus influenzae [8] it was 2 µg/mL (≈ 2.49 µM); in [2] it was 1 µg/mL (≈ 1.25 µM); with Staphylococcus aureus [3], 1 µg/mL (≈ 1.25 µM). The ED50 in the test with Staphylococcus aureus [6] turned out to be 36 mg/kg; in the test with Streptococcus pyogenes [7] it was 21 mg/kg; with Streptococcus pneumoniae [9] it was 29 mg/kg.

Turning to `CC[C@H]1OC(=O)[C@H](C)[C@@H](OC2CC(C)(OC)C(O)C(C)O2)[C@H](C)[C@@H](OC2OC(C)CC(N(C)C)C2O)[C@](C)(O)C[C@@H](C)[C@H](NCCC(C)C)[C@H](C)[C@@H](O)[C@]1(C)O` (some centres not stated), the MIC in the test on Haemophilus influenzae [4] is 1 µg/mL (≈ 1.24 µM); in the test with Streptococcus pneumoniae [5], 0.03 µg/mL (≈ 0.0373 µM); against Streptococcus pyogenes [1], 0.06 µg/mL (≈ 0.0745 µM); against Haemophilus influenzae [8], 1 µg/mL (≈ 1.24 µM); in test [2], 0.25 µg/mL (≈ 0.311 µM); with Staphylococcus aureus [3], 1 µg/mL (≈ 1.24 µM). In addition, the ED50 in the test on Staphylococcus aureus [6] worked out at 13 mg/kg; in the test with Streptococcus pyogenes [7], 9 mg/kg; with Streptococcus pneumoniae [9], 11 mg/kg.

On to `CC[C@H]1OC(=O)[C@H](C)[C@@H](OC2CC(C)(OC)C(O)C(C)O2)[C@H](C)[C@@H](OC2OC(C)CC(N(C)C)C2O)[C@](C)(O)C[C@@H](C)[C@H](NCC(C)(C)CO)[C@H](C)[C@@H](O)[C@]1(C)O` (some centres not stated), for which the MIC with Haemophilus influenzae [4] turned out to be 1 µg/mL (≈ 1.22 µM); in the test with Streptococcus pneumoniae [5], 0.015 µg/mL (≈ 0.0183 µM); against Streptococcus pyogenes [1], 0.03 µg/mL (≈ 0.0365 µM); against Haemophilus influenzae [8], 1 µg/mL (≈ 1.22 µM); in test [2], 1 µg/mL (≈ 1.22 µM); in the test with Staphylococcus aureus [3] it was 1 µg/mL (≈ 1.22 µM). Also, the ED50 was above 50 mg/kg in the test with Staphylococcus aureus [6], 20 mg/kg in the test with Streptococcus pyogenes [7] and 46 mg/kg in the test with Streptococcus pneumoniae [9].

In the case of `CC[C@H]1OC(=O)[C@H](C)[C@@H](OC2CC(C)(OC)C(O)C(C)O2)[C@H](C)[C@@H](OC2OC(C)CC(N(C)C)C2O)[C@](C)(O)C[C@@H](C)[C@H](N(C)C)[C@H](C)[C@@H](O)[C@]1(C)O` (some centres not stated), the MIC with Haemophilus influenzae [4] came out at 2 µg/mL (≈ 2.62 µM); in the test on Streptococcus pyogenes [1], 0.25 µg/mL (≈ 0.328 µM); against Haemophilus influenzae [8], 2 µg/mL (≈ 2.62 µM); in test [2], 2 µg/mL (≈ 2.62 µM); against Staphylococcus aureus [3] it was 4 µg/mL (≈ 5.24 µM). The values for the ED50 in the test on Staphylococcus aureus [6], with Streptococcus pyogenes [7] and with Streptococcus pneumoniae [9] were above 44 mg/kg, 22 mg/kg and 44 mg/kg, respectively.

As for `CC[C@H]1OC(=O)[C@H](C)[C@@H](OC2CC(C)(OC)C(O)C(C)O2)[C@H](C)[C@@H](OC2OC(C)CC(N(C)C)C2O)[C@](C)(O)C[C@@H](C)[C@H](N(C)C(C)C)[C@H](C)[C@@H](O)[C@]1(C)O` (some centres not stated), the MIC in the test with Haemophilus influenzae [4] came out at 32 µg/mL (≈ 40.5 µM); against Streptococcus pneumoniae [5] it was 0.5 µg/mL (≈ 0.632 µM); in the test with Streptococcus pyogenes [1] it was 0.5 µg/mL (≈ 0.632 µM); against Haemophilus influenzae [8] it was 32 µg/mL (≈ 40.5 µM); in [2], 8 µg/mL (≈ 10.1 µM); against Staphylococcus aureus [3], 8 µg/mL (≈ 10.1 µM).

`CCCCCCCCCCCCN[C@@H]1[C@H](C)[C@@H](O)[C@](C)(O)[C@@H](CC)OC(=O)[C@H](C)[C@@H](OC2CC(C)(OC)C(O)C(C)O2)[C@H](C)[C@@H](OC2OC(C)CC(N(C)C)C2O)[C@](C)(O)C[C@H]1C` (some centres not stated): the MIC with Streptococcus pneumoniae [5] turned out to be 0.06 µg/mL (≈ 0.0664 µM); with Streptococcus pyogenes [1], 0.5 µg/mL (≈ 0.554 µM); in test [2], 4 µg/mL (≈ 4.43 µM); against Staphylococcus aureus [3], 4 µg/mL (≈ 4.43 µM). Further, the figures for the ED50 in the test with Staphylococcus aureus [6], in the test with Streptococcus pyogenes [7] and in the test with Streptococcus pneumoniae [9] were above 45 mg/kg, above 50 mg/kg and above 50 mg/kg, respectively.

For the compound `CC[C@H]1OC(=O)[C@H](C)[C@@H](OC2CC(C)(OC)C(O)C(C)O2)[C@H](C)[C@@H](OC2OC(C)CC(N(C)C)C2O)[C@](C)(O)C[C@@H](C)[C@H](NC)[C@H](C)[C@@H](O)[C@]1(C)O` (some centres not stated), the MIC turned out to be 0.5 µg/mL (≈ 0.668 µM) in the test with Haemophilus influenzae [4]; 0.06 µg/mL (≈ 0.0801 µM) with Streptococcus pyogenes [1]; 0.5 µg/mL (≈ 0.668 µM) in the test with Haemophilus influenzae [8]; 0.25 µg/mL (≈ 0.334 µM) in test [2]; 1 µg/mL (≈ 1.34 µM) with Staphylococcus aureus [3]. The ED50 was 44 mg/kg in the test with Staphylococcus aureus [6], 21 mg/kg in the test on Streptococcus pyogenes [7] and 35 mg/kg in the test with Streptococcus pneumoniae [9].

As to `CC[C@H]1OC(=O)[C@H](C)[C@@H](OC2CC(C)(OC)C(O)C(C)O2)[C@H](C)[C@@H](OC2OC(C)CC(N(C)C)C2O)[C@](C)(O)C[C@@H](C)C(=O)[C@H](C)[C@@H](O)[C@H]1C` (some centres not stated), the MIC with Streptococcus pyogenes [1] is 0.03 µg/mL (≈ 0.0418 µM); against Haemophilus influenzae [8] it was 4 µg/mL (≈ 5.57 µM); in test [2], 0.25 µg/mL (≈ 0.348 µM); against Staphylococcus aureus [3] it was 0.25 µg/mL (≈ 0.348 µM).

For the compound `CC[C@H]1OC(=O)[C@H](C)[C@@H](OC2CC(C)(OC)C(O)C(C)O2)[C@H](C)[C@@H](OC2OC(C)CC(N(C)C)C2O)[C@](C)(O)C[C@@H](C)[C@H](NCCC(C)CCCC(C)(C)OC)[C@H](C)[C@@H](O)[C@]1(C)O` (some centres not stated), the MIC is 1 µg/mL (≈ 1.1 µM) in the test on Haemophilus influenzae [4]; 0.015 µg/mL (≈ 0.0166 µM) in the test on Streptococcus pyogenes [1]; 1 µg/mL (≈ 1.1 µM) in the test with Haemophilus influenzae [8]; 0.25 µg/mL (≈ 0.276 µM) in test [2]; 0.5 µg/mL (≈ 0.552 µM) in the test with Staphylococcus aureus [3]. In addition, the ED50 is above 46 mg/kg with Staphylococcus aureus [6], 25 mg/kg in the test on Streptococcus pyogenes [7] and 24 mg/kg in the test on Streptococcus pneumoniae [9].
